The term IC50 denotes the point on the concentration scale where inhibition reaches its midpoint.

Series [1] in a line: Cytotoxicity against mouse GT1-7 cells at 1 uM. The class given is cell-based. The following applies: gt1-7, 1 µM.
A short description of series [2]: cells. It counts as functional, cell-based. The settings on record: Mus musculus, GT1-7.
Series [3] has as its system Mus musculus. Nature of the series: Survival of intraventricularly dosed mouse infected with human transmissible spongiform encephalopathies agent Fukuoka1 at 250 ug/kg, after 70 to 98 days post-infection. It counts as functional. The gist of the method:
(§1)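 4-week-old male ddY mice inoculated in the right temporal lobe with 20 μl of 10% FK-1 (Fukuoka-1) infected brain homogenate. Drug in 5% glucose/saline (10 mg/ml stock, 0.2-μm filtered) given at 250 μg/kg per day by intraventricular osmotic-pump infusion over the stated d.p.i. window. Vehicle-only controls. Mice examined daily for neurological signs; survival analysed by Kaplan–Meier.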

Series [4] has as its system Mus musculus. Nature of the series: Survival of intraventricularly dosed mouse infected with human transmissible spongiform encephalopathies agent Fukuoka1 at 250 ug/kg, after 42 to 70 days post-infection. It counts as functional. In a few lines:
as §1

Series [5] in a line: cells. The class given is functional, cell-based. The following applies: Mus musculus, GT1-7, 72 h.
The test system of series [6] is GT1-7. Nature of the series: Effect on cellular form PrP expression in mouse GT1-7 cells. The class given is functional, cell-based. The gist of the method:
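Uninfected GT1-7 mouse neuronal cells (~2 × 10^5 per well) treated 15 h after plating, from 100 mM DMSO stocks diluted in medium (solvent control 0.1%), for 72 h. Lysates in Triton X-100/DOC buffer, normalized to 2 mg protein/ml. PrPC detected by Western blot with SAF32 antibody and ECL, then scanned.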

The species entered for series [7] is Mus musculus. Nature of the series: Binding affinity to recombinant mouse cellular form PrP (23-231).
The species named for series [8] is Mus musculus. Nature of the series: Stabilization of recombinant mouse cellular form PrP (23-231) conformation at 10 uM.

Structures are written as SMILES. The source made the active and inactive calls. The rule behind the calls is not given here. A value given as a limit tells only on which side of the number the result lay.

For `O=C(CCl)Nc1ccc(Cc2ccc(NC(=O)CCl)cc2)cc1`, the Activity entry in series [1] is given as “Toxic”. Further, the concentration for half-maximal inhibition (IC50) in series [2] is over 100 µM.

In the case of `O=C(CN1CCCC1)Nc1ccc(Cc2ccc(NC(=O)CN3CCCC3)cc2)cc1`, the Survival stood at 141.5 days in series [3] and 132.3 days in series [4]. The half-inhibitory concentration (IC50) in series [5] is 1.35 µM. In addition, the outcome in series [6] was inactive. Also, the Activity in series [7] was 3.9 ×10⁻⁶ M; in series [8], “Stable”.

Regarding `CC1CCCN(C(=O)Nc2ccc(Cc3ccc(NC(=O)N4CCCC(C)C4)cc3)cc2)C1` (configuration not stated), the Activity entry in series [1] is listed as “Toxic”. Further, the concentration for half-maximal inhibition (IC50) in series [2] was over 100 µM.

Consider `CCCCOC(=O)c1ccc2c(c1)C(=O)N(c1ccc(Oc3ccccc3)cc1)C2=O`, for which the Activity entry in series [1] is recorded as “Toxic”. Further, the IC50 in series [2] was over 100 µM.

Turning to `O=C1C=CC(=O)N1c1ccc(Cc2ccc(N3C(=O)C=CC3=O)cc2)cc1`, the Activity result in series [1] was “Toxic”. Moreover, in series [2], the IC50 was over 100 µM.

Regarding `O=C1C=CC(=O)N1c1ccc(Cc2ccc(N3C(=O)C=CC3=O)c(Cl)c2)cc1Cl`, in series [1], the Activity result is “Toxic”. The molecule also had an IC50 in series [2] of over 100 µM.

Take `O=C(c1cccc(I)c1)c1cccc(I)c1`: the Activity result in series [1] was “Toxic”. The same molecule gave a concentration for half-maximal inhibition (IC50) in series [2] of over 100 µM.

Regarding `O=S(=O)(c1cc(Cl)cc(Br)c1O)c1cc(Cl)cc(Br)c1O`, the Activity result in series [1] is “Toxic”. Moreover, the 50% inhibitory concentration (IC50) in series [2] was over 100 µM.

Turning to `O=C(O)c1ccc(C(=O)O)c(C(=O)Nc2ccc3c(c2)-c2ccccc2C3)c1`, in series [1], the Activity entry is listed as “Toxic”. Moreover, the IC50 in series [2] is over 100 µM.

On to `O=C(CN1CCOCC1)Nc1ccc(Cc2ccc(NC(=O)CN3CCOCC3)cc2)cc1`, for which, in series [1], the Activity entry is “Toxic”. The molecule further came in with a concentration for half-maximal inhibition (IC50) in series [2] of over 100 µM.

Consider `Cc1ccc(N2C(=O)c3ccc(C(=O)OCC(C)C)cc3C2=O)cc1Cl`, for which the Activity entry in series [1] is “Toxic”. The molecule further gave an IC50 in series [2] of over 100 µM.

With `COc1ccc(NC(=O)c2cc(Br)ccc2I)cc1Cl`, in series [1], the Activity entry is “Toxic”. Moreover, the IC50 in series [2] was over 100 µM.

Regarding `COc1ccc(C(=O)N=C2C=C(Br)C(=O)C(Br)=C2)cc1`, in series [1], the Activity entry is “Toxic”. For the same molecule, the IC50 in series [2] was over 100 µM.

With `Cc1sc(C(O)c2sc(C)c(C)c2I)c(I)c1C`, the Activity result in series [1] was “Toxic”. In series [2], this molecule returned an IC50 of over 100 µM.

Turning to `O=C(CN1CCCCC1)Nc1ccc(Cc2ccc(NC(=O)CN3CCCCC3)cc2)cc1`, the Activity result in series [1] is listed as “Toxic”. Besides, in series [2], the IC50 was over 100 µM.

Take `O=C(Nc1cc(Cl)c(Cl)cc1Cl)Nc1cc(Cl)c(Cl)cc1Cl`: the Activity result in series [1] is given as “Toxic”. Moreover, the IC50 in series [2] was over 100 µM.

As for `CCCCOC(=O)c1ccc(NC(=O)Nc2cc(C)ccc2C)cc1`, the Activity result in series [1] was “Toxic”. The molecule also registered an IC50 in series [2] of over 100 µM.

`CS(=O)(=O)O[C@H]1C[C@H](n2cc(F)c(=O)[nH]c2=O)O[C@@H]1CO`: the Activity entry in series [1] is listed as “Toxic”. This molecule also returned an IC50 in series [2] of over 100 µM.

On to `O=C(O)/C=C/C(=O)Nc1ccc(Cc2ccc(NC(=O)/C=C/C(=O)O)cc2)cc1`, for which, in series [1], the Activity result is on record as “Toxic”. This molecule registered a 50% inhibitory concentration (IC50) in series [2] of over 100 µM.

On to `O=C(Nc1ccc(Cc2ccc(NC(=O)C(Cl)(Cl)Cl)cc2)cc1)C(Cl)(Cl)Cl`, for which the Activity entry in series [1] is recorded as “Toxic”. This molecule showed an IC50 in series [2] of over 100 µM.

With `Cc1ccc(N2C(=O)c3ccc(C(=O)OCC(C)C)cc3C2=O)cc1C`, in series [1], the Activity entry is “Toxic”. The IC50 in series [2] is over 100 µM.

Regarding `COc1ccc(C(=O)c2ccc(Br)c([N+](=O)[O-])c2)cc1C`, the Activity result in series [1] was “Toxic”. This molecule also showed an IC50 in series [2] of over 100 µM.

In the case of `O=C(Nc1ccc(I)cc1)c1cccc(I)c1`, the Activity result in series [1] was “Toxic”. Moreover, the 50% inhibitory concentration (IC50) in series [2] is over 100 µM.

On to `COc1ccccc1C(=O)c1c(C(=O)O)ccc2ccccc12`, for which the Activity result in series [1] is listed as “Toxic”. This molecule came in with an IC50 in series [2] of over 100 µM.

For `CC(=O)[C@H]1CC[C@H]2[C@@H]3C[C@H](O)[C@@H]4C[C@H](O)CC[C@]4(C)[C@H]3CC[C@]12C`, the Activity result in series [1] was “Toxic”. The molecule further came in with an IC50 in series [2] of over 100 µM.

On to `Cc1ccc(C(=O)Nc2cccc([N+](=O)[O-])c2C)cc1I`, for which the Activity entry in series [1] is recorded as “Toxic”. This molecule also gave a concentration for half-maximal inhibition (IC50) in series [2] of over 100 µM.

Regarding `O=C(Nc1ccc2ccccc2c1)c1cccc(C(=O)Nc2ccc3ccccc3c2)c1`, in series [1], the Activity result is “Toxic”. The molecule further returned a half-maximal inhibitory concentration (IC50) in series [2] of over 100 µM.

Consider `C=CCSC1=N/C(=C\c2ccccc2Br)C(=O)S1`, for which the Activity entry in series [1] was “Toxic”. Also, the IC50 in series [2] was over 100 µM.

As for `O=C(Nc1ccc(I)cc1C(=O)O)c1ccc(Cl)cc1`, the Activity result in series [1] is listed as “Toxic”. For the same molecule, the IC50 in series [2] is over 100 µM.

Regarding `Cc1ccc(S(=O)(=O)Nc2ccccc2N(C)S(=O)(=O)c2ccc(C)cc2)cc1`, in series [1], the Activity result was “Toxic”. This molecule also returned a half-inhibitory concentration (IC50) in series [2] of over 100 µM.

In the case of `CC(=O)Nc1ccc(Cc2ccc(NC(C)=O)cc2)cc1`, the Activity result in series [1] is “Toxic”. This molecule also registered an IC50 in series [2] of over 100 µM.

In the case of `Cc1nc2c(n1CCO)C(=O)c1nc(C)n(CCO)c1C2=O`, the Activity result in series [1] is reported as “Toxic”. The same molecule showed a half-maximal inhibitory concentration (IC50) in series [2] of over 100 µM.

For `CCN(CCO)CCNc1ccc(C)c2sc3ccccc3c(=O)c12`, the Activity result in series [1] was “Toxic”. The IC50 in series [2] is over 100 µM.

For `O=C(c1ccc(I)c([N+](=O)[O-])c1)c1ccc(I)c([N+](=O)[O-])c1`, the Activity entry in series [1] was “Toxic”. This molecule yielded an IC50 in series [2] of over 100 µM.

`CC(=O)CC(=O)Nc1ccc(Cc2ccc(NC(=O)CC(C)=O)cc2)cc1`: in series [1], the Activity entry is recorded as “Toxic”. The molecule further yielded an IC50 in series [2] of over 100 µM.

As for `O=C(Nc1ccc(I)cc1)c1ccccc1I`, the Activity entry in series [1] is recorded as “Toxic”. This molecule also gave a half-maximal inhibitory concentration (IC50) in series [2] of over 100 µM.

Turning to `O=C(Nc1ccc(NC(=O)c2cccc3ccccc23)cc1)c1cccc2ccccc12`, in series [1], the Activity entry is given as “Toxic”. In series [2], this molecule registered an IC50 of over 100 µM.

Regarding `O=C(Nc1ccc(Cc2ccc(NC(=O)c3cccc([N+](=O)[O-])c3)cc2)cc1)c1cccc([N+](=O)[O-])c1`, the Activity result in series [1] is reported as “Toxic”. Besides, the IC50 in series [2] is over 100 µM.

For the molecule `Cc1c(NC(=O)c2cccc(I)c2)ccc([N+](=O)[O-])c1C`, the Activity result in series [1] was “Toxic”. In series [2], this molecule displayed an IC50 of over 100 µM.

Turning to `O=C(N/N=C/c1cc(Cl)cc(Cl)c1O)c1cccc(I)c1`, the Activity entry in series [1] was “Toxic”. Also, in series [2], the IC50 was over 100 µM.

Consider `O=c1n(S(=O)(=O)c2ccc(Cl)cc2)c2ccccc2n1S(=O)(=O)c1ccc(Cl)cc1`, for which, in series [1], the Activity entry is “Toxic”. Further, the half-inhibitory concentration (IC50) in series [2] was over 100 µM.

On to `C[C@]12CCC(=O)C=C1CC[C@@H]1[C@@H]2[C@@H](O)C[C@@]2(C)[C@H]1CC[C@]2(O)C(=O)COC(=O)CCC(=O)O` [HYDROCORTISONE HEMISUCCINATE ANHYDROUS], for which the Activity result in series [1] was “Toxic”. Besides, the IC50 in series [2] was over 100 µM.

Regarding `COc1ccc(C(=O)NNC(=O)c2ccc(OC)c(I)c2)cc1Br`, the Activity result in series [1] was “Toxic”. In series [2], this molecule gave an IC50 of over 100 µM.

As for `C=CCc1cc(/C=C2/C(=O)NC(=S)N(CC=C)C2=O)cc(OC)c1O`, the Activity result in series [1] was “Toxic”. In series [2], this molecule returned an IC50 of over 100 µM.
